Experimental data reported in ChEMBL document CHEMBL1681691, “Synthesis and biological activity of amino acid conjugates of abscisic acid” (Bioorg Med Chem, 2011).
Calls of active or inactive are those of the source. No cut-off for these calls is given here.

Legend:
Arabidopsis thaliana [1] = assay: Inhibition of seed germination in Arabidopsis thaliana at 10 uM after 24 hrs; format: functional
Summary of the method: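 Arabidopsis Col-0 seeds, 25 per test, sterilized in 70% EtOH for 30 min then EtOH for 1 min. Seeds were soaked in 250 µl test solution and chilled 3 days at 5 °C in the dark, then germinated on filter paper under continuous light for 24 h at 22 °C. Scored as % with emerged radicle; run twice. Single-concentration test at 10 µM.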

Lactuca sativa [2] = assay: Inhibition of seed germination in Lactuca sativa at 100 uM after 24 hrs; format: functional
Spinacia oleracea [3] = assay: Inhibition of seed germination in Spinacia oleracea at 100 uM after 24 hrs; format: functional
Summary of the method: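 Spinach cv. Jiromaru seeds sterilized with EtOH for 5 min and rinsed in running tap water for 2 h. Placed on filter paper wetted with 2 ml test solution in a Petri dish, held 2 days at 5 °C, then germinated 24 h at 22 °C under continuous light. Single-concentration test at 100 µM.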

Arabidopsis thaliana [4] = assay: Inhibition of seed germination in Arabidopsis thaliana after 24 hrs; format: functional, organism-based
Lactuca sativa [5] = assay: Inhibition of seed germination in Lactuca sativa after 24 hrs; format: functional, organism-based
Oryza sativa [6] = assay: Inhibition of seedling elongation in Oryza sativa after 7 days
Oryza sativa [7] = assay: Inhibition of seedling elongation in Oryza sativa at 100 uM after 7 days
[8] = target: T1, IAA-amino acid hydrolase ILR1-like 4 (Arabidopsis thaliana) (UniProt O04373); assay: Activity at GST-tagged IAR3 of Arabidopsis thaliana assessed as IAA release per mg of protein after 5 hrs by HPLC
T1 sequence (whole entry): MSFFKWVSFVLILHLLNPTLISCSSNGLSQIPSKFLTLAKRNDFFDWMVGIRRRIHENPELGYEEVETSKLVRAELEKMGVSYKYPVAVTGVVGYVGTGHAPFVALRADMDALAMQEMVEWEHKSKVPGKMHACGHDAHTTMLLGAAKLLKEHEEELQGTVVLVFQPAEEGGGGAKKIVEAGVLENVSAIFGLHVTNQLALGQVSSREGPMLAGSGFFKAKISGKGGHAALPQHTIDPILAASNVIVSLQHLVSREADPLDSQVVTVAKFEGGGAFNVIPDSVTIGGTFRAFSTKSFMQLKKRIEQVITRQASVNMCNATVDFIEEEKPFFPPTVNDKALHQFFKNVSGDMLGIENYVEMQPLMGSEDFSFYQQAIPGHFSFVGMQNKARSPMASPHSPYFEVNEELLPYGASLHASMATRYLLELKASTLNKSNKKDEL
Summary of the method: (§1)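 Recombinant Arabidopsis GST-IAR3 expressed in E. coli BL21(DE3) (IPTG 50 µM, overnight at 18 °C) and purified on glutathione-agarose. Substrate at 1 mM was preincubated 5 min at 30 °C in 50 mM Tris-HCl pH 8.0 with 1 mM DTT and 1 mM MnCl2. Reaction started with 15 ng/µl enzyme at 30 °C, sampled up to 5 h (some substrates 7 or 24 h), quenched in MeOH/1% AcOH, cleaned on cartridge, HPLC at 254 nm.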

[9] = target: T1, IAA-amino acid hydrolase ILR1-like 4 (Arabidopsis thaliana); assay: Activity at GST-tagged IAR3 of Arabidopsis thaliana assessed as ABA release per mg of protein after 7 hrs by HPLC; summary of the method: as §1
Spinacia oleracea [10] = assay: Inhibition of seed germination in Spinacia oleracea at 100 uM after 24 hrs
[11] = target: T1, IAA-amino acid hydrolase ILR1-like 4 (Arabidopsis thaliana); assay: Activity at GST-tagged IAR3 of Arabidopsis thaliana assessed as ABA release per mg of protein after 5 hrs by HPLC; summary of the method: as §1
Oryza sativa [12] = assay: Metabolic stability in Oryza sativa seedling assessed as ABA-d6 release per mg of protein after 4 days by LC-MS; format: ADME, organism-based; details: in vivo, 96 h
[13] = Chemical stability of the compound at 25 degC after 7 days; format: physicochemical; details: 168 h
Summary of the method: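 Compound at 100 µM in 2 ml aqueous solution, prepared as for the rice growth assay, held in a capped glass tube at 25 °C under continuous light for 7 days, then analysed by reverse-phase HPLC.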

Structure (SMILES)	IC50 (Oryza sativa [6]) [µM]	inhibition at 100 µM (Oryza sativa [7]) [%]	further results
CC1=CC(=O)CC(C)(C)[C@@]1(O)/C=C/C(C)=C\C(=O)O [(+)-ABSCISIC ACID]	2.1	100	inhibition at 10 µM (Arabidopsis thaliana [1]): 100%; inhibition at 100 µM (Lactuca sativa [2]): 100%; inhibition at 100 µM (Spinacia oleracea [3]): 100%; IC50 (Arabidopsis thaliana [4]): 0.2 µM; IC50 (Lactuca sativa [5]): 5.7 µM
C[C@H](NC(=O)Cc1c[nH]c2ccccc12)C(=O)O			Activity [8]: 2100 nmol/h/mg
CC1=CC(=O)CC(C)(C)[C@@]1(O)/C=C/C(C)=C\C(=O)N[C@@H](CO)C(=O)O	13	> 80	
CC1=CC(=O)CC(C)(C)[C@@]1(O)/C=C/C(C)=C\C(=O)N[C@@H](CC(N)=O)C(=O)O	9.3	> 80	Activity [9]: 19 nmol/h/mg
CC1=CC(=O)CC(C)(C)[C@@]1(O)/C=C/C(C)=C\C(=O)N[C@@H](CCC(N)=O)C(=O)O	8.3	> 80	inhibition (Spinacia oleracea [10]): Active
CC1=CC(=O)CC(C)(C)[C@@]1(O)/C=C/C(C)=C\C(=O)N[C@@H](CC(=O)O)C(=O)O	6.4	> 80	
CC1=CC(=O)CC(C)(C)[C@@]1(O)/C=C/C(C)=C\C(=O)NCC(=O)O	5.7	> 80	Activity [11]: 230 nmol/h/mg
CSCC[C@H](NC(=O)/C=C(C)\C=C\[C@@]1(O)C(C)=CC(=O)CC1(C)C)C(=O)O	16	> 80	Activity [9]: 22 nmol/h/mg
[2H]C([2H])([2H])C1(C([2H])([2H])[2H])CC(=O)C=C(C)[C@]1(O)/C=C/C(C)=C\C(=O)N[C@@H](C)C(=O)O			Stability (Oryza sativa [12]): Unstable
CC1=CC(=O)CC(C)(C)[C@@]1(O)/C=C/C(C)=C\C(=O)N[C@@H](CCC(=O)O)C(=O)O			inhibition (Spinacia oleracea [10]): Active
[2H]C([2H])([2H])C1(C([2H])([2H])[2H])CC(=O)C=C(C)[C@]1(O)/C=C/C(C)=C\C(=O)N[C@H](C)C(=O)O			Stability (Oryza sativa [12]): Stable
CC1=CC(=O)CC(C)(C)[C@@]1(O)/C=C/C(C)=C\C(=O)N[C@@H](C)C(=O)O	7	> 80	inhibition (Arabidopsis thaliana [1]): Active; Stability [13]: Stable; Activity [11]: 310 nmol/h/mg
